Results on two molecules are retold here after publication PMC3607822 (The Journal of General Physiology, 2013).

The Hill coefficient is the slope factor of the fitted curve.

Test [1] concerns the target T1, A3-N7R-A,RR-QQ+B3 channels (Homo sapiens, UniProt Q16281+Q9NQW8, R101A/R103A/R643Q/R646Q/R72A/R75A/R81A/R82A/R86A).
T1 sequence (Q16281 1-694 R72A/R75A/R81A/R82A/R86A/R101A/R103A/R643Q/R646Q): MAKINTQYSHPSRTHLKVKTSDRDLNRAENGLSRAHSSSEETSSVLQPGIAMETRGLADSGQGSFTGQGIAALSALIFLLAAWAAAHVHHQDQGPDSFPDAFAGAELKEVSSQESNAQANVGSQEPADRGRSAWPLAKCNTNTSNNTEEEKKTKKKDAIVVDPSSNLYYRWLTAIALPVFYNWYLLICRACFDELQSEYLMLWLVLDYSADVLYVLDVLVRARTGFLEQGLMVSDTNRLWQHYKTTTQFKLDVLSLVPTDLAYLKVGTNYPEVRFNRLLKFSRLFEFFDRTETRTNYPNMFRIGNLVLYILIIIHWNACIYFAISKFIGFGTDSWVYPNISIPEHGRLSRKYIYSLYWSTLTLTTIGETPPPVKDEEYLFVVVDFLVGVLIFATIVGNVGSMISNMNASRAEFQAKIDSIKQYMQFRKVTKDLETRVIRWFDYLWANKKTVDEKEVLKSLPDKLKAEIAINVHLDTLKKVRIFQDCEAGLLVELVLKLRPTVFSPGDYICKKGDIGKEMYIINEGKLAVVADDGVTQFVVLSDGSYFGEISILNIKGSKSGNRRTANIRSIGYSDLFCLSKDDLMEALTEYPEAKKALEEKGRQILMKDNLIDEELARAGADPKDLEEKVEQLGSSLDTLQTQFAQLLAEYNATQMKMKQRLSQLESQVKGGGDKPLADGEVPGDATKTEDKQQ
T1 sequence (Q9NQW8 1-809): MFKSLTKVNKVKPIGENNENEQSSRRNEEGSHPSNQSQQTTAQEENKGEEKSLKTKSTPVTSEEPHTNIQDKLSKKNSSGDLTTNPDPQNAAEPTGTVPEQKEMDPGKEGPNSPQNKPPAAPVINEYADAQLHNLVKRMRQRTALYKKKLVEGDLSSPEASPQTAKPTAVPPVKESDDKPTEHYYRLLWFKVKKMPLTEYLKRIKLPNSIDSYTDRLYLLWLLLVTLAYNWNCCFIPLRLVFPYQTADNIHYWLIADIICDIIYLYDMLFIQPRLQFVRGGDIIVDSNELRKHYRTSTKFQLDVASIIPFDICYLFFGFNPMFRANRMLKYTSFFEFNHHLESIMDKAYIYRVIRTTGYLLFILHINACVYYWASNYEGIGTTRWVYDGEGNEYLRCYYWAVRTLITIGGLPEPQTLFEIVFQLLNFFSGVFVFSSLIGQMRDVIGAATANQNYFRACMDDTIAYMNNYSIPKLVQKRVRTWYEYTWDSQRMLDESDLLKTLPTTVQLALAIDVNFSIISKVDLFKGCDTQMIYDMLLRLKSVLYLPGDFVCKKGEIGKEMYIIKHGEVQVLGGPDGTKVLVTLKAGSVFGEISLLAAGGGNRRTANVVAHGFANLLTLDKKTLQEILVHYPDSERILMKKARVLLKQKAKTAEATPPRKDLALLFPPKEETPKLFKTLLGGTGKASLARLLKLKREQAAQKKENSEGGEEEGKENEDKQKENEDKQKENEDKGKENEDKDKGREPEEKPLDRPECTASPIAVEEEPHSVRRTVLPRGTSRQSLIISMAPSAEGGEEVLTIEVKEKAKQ
In words: Inside-out patch clamp, A3-N7R-A,RR-QQ+B3. It counts as biochemical. An outline of the steps:
(§1)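 Subunit cRNAs (~20 ng, B in excess over A) injected into stage IV Xenopus oocytes; inside-out patches 2–7 d later, 20–22°C, symmetric 130 mM NaCl, 0.2 mM EDTA, 3 mM Hepes pH 7.2. Heteromer formation checked by 25 µM l-cis-diltiazem with 1 mM cGMP. diC8 phosphoinositides applied intracellularly in phosphatase-inhibitor cocktail. cGMP dose–response at +80 mV, leak-subtracted, Hill fit before/after for K1/2; mean ± SEM.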

For test [2], the system named is PA-LP+RR-QQ CNGA3 channels. The test can be described thus: Inside-out patch clamp, coexpression of A3 PA-LP with A3 RR-QQ. Format: biochemical, human. Conditions: 1 µM PIP3.
For a further test, the target named is A2ΔN+B3 channels (UniProt Q00195+Q9NQW8, DEL61-90). In words: Inside-out patch clamp, A2ΔN+B3. Conditions: 1 µM PIP3. It counts as biochemical, rat, human. An outline of the steps: as §1
For another test, the target named is A2ΔN+B1 channels (UniProt Q00195+Q14028, DEL61-90). The test can be described thus: Inside-out patch clamp, A2ΔN+B1. It counts as biochemical, rat, human. To be noted: 1 µM PIP3. A digest of the protocol: as §1
In general terms: In patch-clamp work, channel activity is measured electrically.

The target in test [3] is wild-type CNGA2 with CNGB3 channels (UniProt Q00195+Q9NQW8). The test can be described thus: Inside-out patch clamp, CNGA2 with CNGB3. Format: biochemical, rat, human. Conditions: 1 µM PIP3. A digest of the protocol:
as §1

The target of test [4] is CNGA3 with CNGB1 channels (Homo sapiens, UniProt Q14028+Q16281). The test can be described thus: Inside-out patch clamp, CNGA3 with CNGB1. It counts as biochemical. To be noted: 1 µM PIP3. A digest of the protocol:
as §1

The next test addresses GST fusion A3C-635X (Homo sapiens, UniProt Q16281). The test can be described thus: In vitro PIP3-agarose bead pull-down, A3C-635X. It counts as binding. To be noted: PIP3-agarose beads, anti-GST immunoblot; compared with A3C. A digest of the protocol: (§2)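 Recombinant GST fusions of channel fragments expressed in E. coli and purified; soluble fraction kept after 20,000 g, 4°C, 30 min. Protein (2 µg/ml) rocked with PIP3- or control agarose beads, 2 h, 4°C, in 10 mM Hepes pH 7.4, 50 mM NaCl, 2 mM EDTA, 0.25% Triton X-100, 0.25% NP-40. Five washes, elution in sample buffer, reducing SDS gel, anti-GST (1:2,000, overnight) immunoblot, chemiluminescence; […].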
Background: Immunoblotting shows a protein as a band on a membrane.

The target of test [5] is GST fusion of CNGA3 N-terminal region (A3N, amino acids 1–164) (Homo sapiens, UniProt Q16281). The test can be described thus: In vitro PIP3-agarose bead pull-down, A3N. Format: binding. Conditions: PIP3-agarose beads, anti-GST immunoblot. An outline of the steps: as §2
Test [6] deals with CNGA3 N2R-A, 613X channels (Homo sapiens, UniProt Q16281, R101A/R103A). The test can be described thus: Inside-out patch clamp, CNGA3 N2R-A, 613X. Format: biochemical.
A further test concerns the target CNGA3 D609K channels (Homo sapiens, UniProt Q16281, D609K). In words: Inside-out patch clamp, CNGA3 D609K. Format: biochemical. To be noted: estimated using tetracaine block.

CNGA3 N2R-A, 613X channels, sequence (Q16281 1-612 R101A/R103A limits assumed): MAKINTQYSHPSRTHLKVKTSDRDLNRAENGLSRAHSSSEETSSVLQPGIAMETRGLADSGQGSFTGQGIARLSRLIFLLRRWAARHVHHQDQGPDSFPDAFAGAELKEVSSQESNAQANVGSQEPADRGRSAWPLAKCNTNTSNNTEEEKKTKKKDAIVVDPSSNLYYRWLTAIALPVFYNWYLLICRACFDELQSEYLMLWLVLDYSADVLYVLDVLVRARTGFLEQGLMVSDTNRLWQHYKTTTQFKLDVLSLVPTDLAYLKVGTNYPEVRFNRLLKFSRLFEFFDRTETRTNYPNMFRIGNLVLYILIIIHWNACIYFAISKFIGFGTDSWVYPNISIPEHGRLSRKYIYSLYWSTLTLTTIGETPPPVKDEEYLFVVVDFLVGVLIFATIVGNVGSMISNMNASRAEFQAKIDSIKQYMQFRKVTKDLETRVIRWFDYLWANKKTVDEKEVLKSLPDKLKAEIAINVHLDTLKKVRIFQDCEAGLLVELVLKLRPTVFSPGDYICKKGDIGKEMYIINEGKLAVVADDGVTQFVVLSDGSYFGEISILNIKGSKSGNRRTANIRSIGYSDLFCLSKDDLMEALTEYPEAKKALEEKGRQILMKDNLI
CNGA3 with CNGB1 channels, sequence (Q16281 whole entry): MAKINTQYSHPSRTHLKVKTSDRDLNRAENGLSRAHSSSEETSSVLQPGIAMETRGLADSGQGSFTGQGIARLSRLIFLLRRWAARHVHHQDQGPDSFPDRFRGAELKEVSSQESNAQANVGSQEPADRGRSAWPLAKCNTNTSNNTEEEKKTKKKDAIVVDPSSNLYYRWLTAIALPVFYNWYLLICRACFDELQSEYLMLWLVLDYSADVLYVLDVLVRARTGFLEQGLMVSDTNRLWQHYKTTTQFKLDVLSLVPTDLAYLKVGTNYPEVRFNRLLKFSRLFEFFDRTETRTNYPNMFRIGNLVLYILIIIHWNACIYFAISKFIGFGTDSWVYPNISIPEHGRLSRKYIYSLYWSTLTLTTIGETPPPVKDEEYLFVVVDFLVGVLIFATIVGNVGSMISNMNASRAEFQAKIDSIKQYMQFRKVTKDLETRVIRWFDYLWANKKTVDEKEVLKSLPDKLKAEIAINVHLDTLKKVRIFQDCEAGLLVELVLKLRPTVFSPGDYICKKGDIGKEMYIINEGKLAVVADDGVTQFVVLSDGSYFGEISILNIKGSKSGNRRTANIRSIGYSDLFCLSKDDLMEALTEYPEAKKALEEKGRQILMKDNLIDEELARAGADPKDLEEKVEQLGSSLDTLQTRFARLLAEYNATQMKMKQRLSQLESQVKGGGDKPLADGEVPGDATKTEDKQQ
CNGA3 with CNGB1 channels, sequence (Q14028 whole entry): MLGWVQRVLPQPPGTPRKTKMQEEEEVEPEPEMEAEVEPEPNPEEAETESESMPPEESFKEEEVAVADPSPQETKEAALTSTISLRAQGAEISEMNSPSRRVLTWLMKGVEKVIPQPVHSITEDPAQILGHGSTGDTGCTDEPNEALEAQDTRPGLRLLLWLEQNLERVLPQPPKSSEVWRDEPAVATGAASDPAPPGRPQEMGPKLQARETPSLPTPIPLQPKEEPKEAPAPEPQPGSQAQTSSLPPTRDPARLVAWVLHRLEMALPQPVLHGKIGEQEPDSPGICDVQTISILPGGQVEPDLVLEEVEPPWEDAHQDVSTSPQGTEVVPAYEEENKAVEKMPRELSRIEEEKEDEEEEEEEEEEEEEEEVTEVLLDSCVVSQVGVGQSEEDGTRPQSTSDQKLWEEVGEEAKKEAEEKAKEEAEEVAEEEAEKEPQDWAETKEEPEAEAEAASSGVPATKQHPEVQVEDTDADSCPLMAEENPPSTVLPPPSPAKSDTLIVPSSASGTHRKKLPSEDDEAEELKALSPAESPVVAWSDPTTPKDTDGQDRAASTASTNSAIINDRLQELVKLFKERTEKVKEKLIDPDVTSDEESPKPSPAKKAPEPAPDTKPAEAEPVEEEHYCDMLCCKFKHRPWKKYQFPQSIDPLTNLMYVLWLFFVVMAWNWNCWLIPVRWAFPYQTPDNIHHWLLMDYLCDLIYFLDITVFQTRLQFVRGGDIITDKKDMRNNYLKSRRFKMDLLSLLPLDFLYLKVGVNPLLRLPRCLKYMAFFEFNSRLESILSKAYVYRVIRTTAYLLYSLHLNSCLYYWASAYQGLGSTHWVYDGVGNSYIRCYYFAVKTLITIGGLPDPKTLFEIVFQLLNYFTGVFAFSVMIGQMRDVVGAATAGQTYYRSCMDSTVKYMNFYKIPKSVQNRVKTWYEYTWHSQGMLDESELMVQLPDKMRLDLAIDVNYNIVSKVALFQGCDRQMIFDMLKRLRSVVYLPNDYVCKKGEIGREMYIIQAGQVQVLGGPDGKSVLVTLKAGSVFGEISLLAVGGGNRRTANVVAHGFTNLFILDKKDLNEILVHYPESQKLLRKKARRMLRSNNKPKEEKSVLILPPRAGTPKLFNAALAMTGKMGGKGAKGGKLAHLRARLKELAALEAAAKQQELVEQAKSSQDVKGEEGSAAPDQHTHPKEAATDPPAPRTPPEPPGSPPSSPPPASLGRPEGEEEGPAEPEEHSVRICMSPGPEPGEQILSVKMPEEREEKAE
CNGA3 D609K channels, sequence (Q16281 whole entry D609K): as the sequence (Q16281 whole entry) above, with D609K counted along it
GST fusion of CNGA3 N-terminal region (A3N, amino acids 1–164), sequence (Q16281 1-164): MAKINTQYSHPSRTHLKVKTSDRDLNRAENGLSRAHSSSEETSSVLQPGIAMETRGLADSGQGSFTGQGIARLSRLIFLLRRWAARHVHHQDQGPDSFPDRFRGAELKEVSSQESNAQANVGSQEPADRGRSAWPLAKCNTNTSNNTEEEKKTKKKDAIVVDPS

As for “phosphatidylinositol (3,4,5)-trisphosphate [PIP3]”, the “regulation of apparent cGMP affinity” value in test [1] (10 µM PIP2 or 1 µM PIP3) is “insensitive to regulation”. The “percent change in K1/2 cGMP caused by PIP3” value in test [1] (10 µM PIP3) is recorded as 2 ± 8%. Besides, the “Imax cAMP/cGMP (PIP3/control)” value in test [2] is given as 1.67 ± 0.06. In addition, the “regulation of K1/2 cGMP by PIP3” value at A2ΔN+B3 channels was “insensitive to regulation by PIP3”; at A2ΔN+B1 channels it was “insensitive to regulation by PIP3”; in test [3], “PIP3-sensitive”; in [4] it was “PIP3-sensitive”. The “in vitro PIP3 binding” value at GST fusion A3C-635X is “attenuated binding to PIP3 beads”; in test [5] it was “able to directly bind PIP3”.

`Nc1nc2c(ncn2[C@@H]2O[C@@H]3COP(=O)(O)O[C@H]3[C@H]2O)c(=O)[nH]1` [cGMP, cyclic guanosine monophosphate]: the Hill coefficient in test [6] (cGMP activation) was 1.68 ± 0.03 (4). Also, the EC50 in test [6] (read-out: K1/2 cGMP, +80 mV, no PIPn) is 16.1 ± 0.59 µM. For the same molecule, the “Po max cGMP” value at CNGA3 D609K channels is given as 0.78 ± 0.01.
